Activity calls are given as the source filed them. The rule behind the calls is not given here.
How the values were obtained:
CCRF-CEM [1] = assay: Cytotoxicity against drug-sensitive CCRF-CEM cells after 72 hrs; assay type: cell-based; settings: Homo sapiens
Summary of the method: (§1)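 Leukemic lymphoblasts (parent CCRF-CEM, Pgp-overexpressing CEM/VLB100, topo II-altered CEM/VM-1) grown in RPMI 1640 with 10% FCS and antibiotics, 37 °C, 5% CO2. Serial dilutions in medium added to 2 × 10⁵ cells/mL for 3 days, medium not renewed. Survivors counted on a Coulter counter. Triplicate, averaged.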

[2] = Cytotoxicity against teniposide-resistant CEM/VM1 cells after 72 hrs; assay type: cell-based; settings: Homo sapiens, CEM-VM1, 72 h; summary of the method: as §1
CCRF-CEM [3] = assay: Antiproliferative activity against CCRF-CEM cells at 20 uM after 72 hrs; assay type: functional, cell-based; settings: Homo sapiens; summary of the method: as §1
DLD-1 = assay: Antiproliferative activity against human DLD1 cells at 5 uM after 48 hrs by RRT assay; assay type: functional, cell-based
Summary of the method: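 Adherent lines in supplemented Glutamax MEM, 37 °C, 5% CO2. Seeded 5 × 10³ cells/well, adhered 16 h, then treated 48 h continuously, alone or in combination, in 0.5% DMSO (solvent control). Resazurin 25 µg/mL in MEM added, 1 h at 37 °C, fluorescence 530/590 nm. Survival = % of control after blank subtraction; IC50 from concentration–survival curve. Two independent assays in triplicate.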

[4] = Cytotoxicity against vinblastine-resistant CEM/VLB100 cells after 72 hrs; assay type: cell-based; settings: Homo sapiens, CEM/VLB100, 72 h; summary of the method: as §1
CCRF-CEM [5] = assay: Ratio of IC50 for vinblastine-resistant CEM/VLB100 cells over IC50 for drug-sensitive CCRF-CEM cells; assay type: functional, Homo sapiens
CCRF-CEM [6] = assay: Ratio of IC50 for teniposide-resistant CEM/VM1 cells over IC50 for drug-sensitive CCRF-CEM cells; assay type: functional, Homo sapiens

SMILES | IC50 (CCRF-CEM [1]) | IC50 [2] | Activity (CCRF-CEM [3]) | Activity (DLD-1) | IC50 [4] | Ratio IC50 (CCRF-CEM [5]) | Ratio IC50 (CCRF-CEM [6])
C/C=C1/NC(=O)[C@H](CCO)NC(=O)C[C@@H](CCCCC)NC(=O)CNC(=O)[C@H](CC(C)C)NC(=O)[C@@H]([C@@H](C)CC)NC(=O)[C@H]([C@@H](C)CC)NC(=O)[C@@H](CC(C)C)NC(=O)[C@@H](Cc2ccccc2)NC(=O)[C@H](CCO)NC(=O)[C@@H]2C[C@@H](O)CN2C1=O [LAXAPHYCIN A] | > 20 µM | > 20 µM | inactive | inactive | > 20 µM | – | –
COc1cccc2c1C(=O)c1c(O)c3c(c(O)c1C2=O)C[C@@](O)(C(=O)CO)C[C@@H]3O[C@H]1C[C@H](N)[C@H](O)[C@H](C)O1 [DOXORUBICIN] | 0.06 µM | 0.55 µM | – | – | 3.71 µM | 62 | 9
CCCCCCC[C@@H]1CC(=O)N[C@@H](C(C)C)C(=O)N[C@H]([C@@H](O)C(C)C)C(=O)N[C@@H](C)C(=O)N[C@H](CC(C)C)C(=O)N[C@@H](CCC(N)=O)C(=O)N(C)[C@@H]([C@@H](C)CC)C(=O)N[C@H]([C@@H](O)C(N)=O)C(=O)N[C@@H]([C@@H](C)O)C(=O)N2CCC[C@H]2C(=O)N[C@H](CC(C)C)C(=O)N[C@@H]([C@@H](C)O)C(=O)N1 [LAXAPHYCIN B2] | 4.15 µM | 4.14 µM | – | – | 3.33 µM | 0.8 | 1
